From ChEMBL document CHEMBL1121519, “Basic antiinflammatory compounds. N,N',N''-Trisubstituted guanidines” (J Med Chem, 1980)

How the values were obtained:
[1] = Lethal dose in mice determined by Litchfield and Wilcoxon methods after peroral administration.; assay type: toxicity, organism-based; details: mouse, in vivo, po
Summary of the method: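 Median lethal dose found after oral dosing of mice, four mice per dose level, and calculated by the Litchfield–Wilcoxon method.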

[2] = molecular target: T1, Cyclooxygenase (Bos taurus) (UniProt O62664+O62698); assay: Inhibition of prostaglandin synthetase in bovine seminal vesicle microsomes using Beckman liquid scintillation counter at 10 e-5 M; details: Microsome
[3] = Toxic score (3) was measured as lethal dose in orally administered mice; assay type: toxicity, organism-based; details: mouse, in vivo, po
Summary of the method: (§1)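 Score derived from mouse oral LD50 (Litchfield–Wilcoxon, four mice per dose), in mg/kg: >1000 = 3; 500-1000 = 2; <500 = 1.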

Rattus norvegicus [4] = species on record: Rattus norvegicus; assay: Tested for inhibition in the rat paw injected with carrageenan.; assay type: functional; design: concentration or dose not given beside the values
Rattus norvegicus [5] = species on record: Rattus norvegicus; assay: Tested for inhibition in the rat paw not injected with […].; assay type: functional; design: concentration or dose not given beside the values
Summary of the method: (§2)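 Adjuvant-induced arthritis, female Lewis rats, six per group: M. butyricum in mineral oil (3 mg/mL, 0.1 mL) injected into right hind paw plantar tissue. Daily oral dosing from adjuvant day to day 28, 10 or 5 (mg/kg)/day according to mouse oral LD50 (≥1000 or <1000 mg/kg). Injected and noninjected paw swelling read by mercury-displacement plethysmometry on day 28.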

Rattus norvegicus [6] = assay: Percent inhibition of carrageenan paw edema in rat, administered orally at a dose of one tenth of oral lethal dose in mice; assay type: functional
Summary of the method: (§3)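 1 h later, 0.1 mL of 1% carrageenan was injected into the right hind-paw plantar tissue. Paw swelling was measured by mercury-displacement plethysmometry 3 h after carrageenan, compared with controls.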

Rattus norvegicus [7] = assay: Total score is the sum of scores obtained in the adjuvant arthritis, acute toxicity, carrageenan edema, and prostaglandin synthetase assay; assay type: functional
[8] = molecular target: T1, Cyclooxygenase (Bos taurus); assay: Tested for Prostaglandin synthetase inhibition in Bovine seminal vesicle microsomes using Beckman liquid scintillation counter at 10 e-5 M; assay type: functional; details: Microsome
Rattus norvegicus [9] = assay: Tested for percent enhancement of carrageenan paw edema in rat, administered orally at a dose of one tenth of oral lethal dose in mice; assay type: functional; summary of the method: as §3
[10] = Toxic score was measured as lethal dose in orally administered mice;Values ranges from: 500-1000; assay type: toxicity, organism-based; details: mouse, in vivo, po; summary of the method: as §1
Rattus norvegicus [11] = species on record: Rattus norvegicus; assay: Average percent inhibition (arthritis score=0) of the swelling of both injected and non injected paw was measured; assay type: functional
Summary of the method: (§4)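 Adjuvant arthritis in inbred female Lewis rats, groups of six, acclimatized 2 weeks. Arthritis induced by injecting 0.1 mL M. butyricum in mineral oil (3 mg/mL) into right hind paw plantar tissue. Oral dosing daily from adjuvant day to day 28: 10 (mg/kg)/day if mouse oral LD50 ≥1000 mg/kg, else 5 (mg/kg)/day. Swelling of injected and noninjected paws measured day 28 by mercury-displacement plethysmometry; mean percent inhibition scored 0–3.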

[12] = Toxic score (1) was measured as lethal dose in orally administered mice; assay type: toxicity, organism-based; details: in vivo, po; summary of the method: as §1
Rattus norvegicus [13] = species on record: Rattus norvegicus; assay: Average percent inhibition (arthritis score)of the swelling of both injected and non injected paw was measured; assay type: functional; summary of the method: as §4
Rattus norvegicus [14] = assay: Effective dose against carrageenan edema(peroral administration); assay type: functional; details: po
Summary of the method: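 Sprague-Dawley rats fasted 18 h, dosed orally in 0.5% carboxymethylcellulose suspension 1 h before 0.1 mL of 1% carrageenan into right hind paw plantar tissue. Paw swelling in treated versus control rats measured 3 h post-carrageenan by mercury-displacement plethysmometry; ED50 given in mg/kg po.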

Rattus norvegicus [15] = assay: Effective dose against gastroulcerogenic activity (peroral administration); assay type: functional; details: po
Summary of the method: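 Groups of six Sprague-Dawley rats given oral doses once daily for 3 days; inner stomach surface examined for lesions 24 h after last dose. ED50 is the dose giving macroscopically visible lesions in 50% of rats.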

Rattus norvegicus [16] = assay: Effective dose against nystatin edema(peroral administration); assay type: functional; details: po
Rattus norvegicus [17] = assay: Effective dose against analgesic activity (peroral administration); assay type: functional; details: po
Rattus norvegicus [18] = assay: Tested for percent inhibition of carrageenan paw edema in rat, administered orally at a dose of one tenth of oral lethal dose in mice; assay type: functional
Summary of the method: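 Sprague-Dawley rats fasted 18 h; compound suspended in 0.5% carboxymethylcellulose, given orally 1 h before 0.1 mL of 1% carrageenan suspension injected into the plantar tissue of the right hind paw. Paw swelling measured by mercury-displacement plethysmometry 3 h after carrageenan, treated versus controls. Mouse oral LD50 was from the Litchfield-Wilcoxon method with four mice per dose.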

Rattus norvegicus [19] = assay: Minimum effective dose against adjuvant arthritis on administration); assay type: functional; details: read-out: MED
Summary of the method: (§5)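 Female Lewis rats given adjuvant arthritis by plantar M. butyricum in mineral oil. Oral daily dosing either from adjuvant day to day 28 (continuous), day 16 to day 28 (therapeutic), or day 5 pre- to day 5 postadjuvant (prophylactic). MED: lowest dose producing significant (p < 0.05) inhibition of noninjected paw swelling on day 28, by plethysmometry.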

Rattus norvegicus [20] = assay: Minimum effective dose against adjuvant arthritis on prophylactic dosing (peroral administration); assay type: functional; details: po, read-out: MED; summary of the method: as §5
Rattus norvegicus [21] = assay: Minimum effective dose against adjuvant arthritis on therapeutic dosing (peroral administration); assay type: functional; details: po, read-out: MED; summary of the method: as §5
Rattus norvegicus [22] = species on record: Rattus norvegicus; assay: Minimum effective dose is the lowest dose preventing any futher increase in body temperature; assay type: functional; details: read-out: MED
Summary of the method: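 Antipyretic test, oral dosing; MED defined as the lowest dose preventing any further increase of body temperature.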

Rattus norvegicus [23] = species on record: Rattus norvegicus; assay: Average percent inhibition (arthritis score=1) of the swelling of both injected and non injected paw was measured; […]; assay type: functional
Rattus norvegicus [24] = species on record: Rattus norvegicus; assay: Average percent inhibition of the swelling of both injected and non injected paw was measured; […]; assay type: functional
Rattus norvegicus [25] = species on record: Rattus norvegicus; assay: Tested for enhancement in the rat paw not injected with carrageenan.; assay type: functional
Rattus norvegicus [26] = species on record: Rattus norvegicus; assay: Average percent inhibition (arthritis score=1) of the swelling of both injected and non injected paw was measured;values ranges from: […]-[…]; assay type: functional
[27] = molecular target: T1, Cyclooxygenase (Bos taurus); assay: Tested for Prostaglandin Synthetase inhibition in Bovine seminal vesicle microsomes using Beckman liquid scintillation counter at 10 e-5 M; details: Microsome
Rattus norvegicus [28] = species on record: Rattus norvegicus; assay: Tested for enhancement in the rat paw injected with carrageenan.; assay type: functional
Rattus norvegicus [29] = assay: Tested for inhibition at the dose of 5(mg/kg)/day in the rat paw not injected with carrageenan.; assay type: functional; details: in the assay text read “adjuvant” for “carrageenan”; summary of the method: as §2
Rattus norvegicus [30] = species on record: Rattus norvegicus; assay: Average percent inhibition (arthritis score=3) of the swelling of both injected and non injected paw was measured; assay type: functional; summary of the method: as §4

Structure (SMILES) | LD50 [1] [mg/kg] | inhibition [2] [%] | LD50 [3] [mg/kg] | Inhibition (Rattus norvegicus [4]) [%] | Inhibition (Rattus norvegicus [5]) [%] | Inhibition (Rattus norvegicus [6]) [%] | Total score (Rattus norvegicus [7]) | other results
CC(C)(C)/N=C(\Nc1nccs1)Nc1ccnc2cc(Cl)ccc12 | > 1000 | 5.5 | > 1000 | 26 | 8 | 61 | 7 | –
CC(C)(C)/N=C(/Nc1nccs1)Nc1cccnc1Cl | > 1000 | – | – | – | – | 19 | – | inhibition [8]: 10.1%
Cc1cc(N/C(=N/C(C)(C)C)Nn2cnnc2)c2ccccc2n1 | > 1000 | – | – | – | – | – | – | Enhancement (Rattus norvegicus [9]): 9%
CCOc1cc(N/C(=N/C(C)(C)C)Nc2nccs2)c2ccccc2n1 | 800 | 88.9 | – | 8 | 13 | 39 | 6 | LD50 [10]: 1000 mg/kg; Inhibition (Rattus norvegicus [11]): <10%
CCOC(=O)c1csc(/N=C(\Nc2cc(C)nc3ccccc23)NC(C)(C)C)n1 | > 1000 | 71.8 | – | – | – | – | – | Enhancement (Rattus norvegicus [9]): 36%
CCC(C)(C)/N=C(/Nc1nccs1)Nc1cc(C)nc2ccccc12 | 400 | 100 | – | 59 | 55 | 53 | 9 | LD50 [12]: < 500 mg/kg; Inhibition (Rattus norvegicus [13]): >=50%
COc1ccc2c(c1)c(CC(=O)O)c(C)n2C(=O)c1ccc(Cl)cc1 [INDOMETHACIN] | 24.3 | – | – | – | – | – | – | ED50 (Rattus norvegicus [14]): 3.5 mg/kg; ED50 (Rattus norvegicus [15]): 4.6 mg/kg; ED50 (Rattus norvegicus [16]): > 6 mg/kg; ED50 (Rattus norvegicus [17]): 6.5 mg/kg; LD50 (Rattus norvegicus [18]): 12 mg/kg; minimal effective dose (Rattus norvegicus [19]): 1 mg/kg; minimal effective dose (Rattus norvegicus [20]): 2 mg/kg; minimal effective dose (Rattus norvegicus [21]): < 1 mg/kg; minimal effective dose (Rattus norvegicus [22]): 1.6 mg/kg
CCCCCCCCCC/N=C(\Nc1nccs1)Nc1cc(C)nc2ccccc12 | > 1000 | – | – | – | – | 4 | – | inhibition [8]: 4.5%
CCOC(=O)c1csc(/N=C(\Nc2cc(C)nc3ccccc23)NC2CCCCC2)n1 | > 1000 | 89.8 | > 1000 | 4 | 24 | – | 7 | Enhancement (Rattus norvegicus [9]): 1%; Inhibition (Rattus norvegicus [23]): 29%
Cc1cc(N/C(=N/c2ccccc2)Nc2nccs2)c2ccccc2n1 | > 1000 | 83.8 | > 1000 | 46 | 47 | 59 | 10 | Inhibition (Rattus norvegicus [24]): 49%
CCCCC/N=C(\Nc1nccs1)Nc1cc(C)nc2ccccc12 | 400 | -37 | > 1000 | 19 | – | 62 | 7 | Enhancement (Rattus norvegicus [25]): 4%; Inhibition (Rattus norvegicus [26]): 29%
Cc1cc(N/C(=N/C2CCCCC2)NC2NC=CS2)c2ccccc2n1 (configuration not stated) | > 1000 | – | – | – | – | 33 | – | inhibition [27]: 12.6%
Cc1cc(N/C(=N/C2CCCCCCC2)Nc2nccs2)c2ccccc2n1 | > 1000 | 55.1 | > 1000 | 21 | – | 62 | 9 | Enhancement (Rattus norvegicus [25]): 8%; Inhibition (Rattus norvegicus [23]): 29%
Cc1cc(N/C(=N/C(C)(C)C)Nc2cccs2)c2ccccc2n1 | > 1000 | 37.2 | > 1000 | 16 | 26 | 73 | 8 | Inhibition (Rattus norvegicus [24]): 29%
CC(C)(C)/N=C(\Nc1nccs1)Nc1cc(C(F)(F)F)nc2ccccc12 | > 1000 | 75.4 | > 1000 | – | 2 | 28 | 7 | Enhancement (Rattus norvegicus [28]): 6%; Inhibition (Rattus norvegicus [11]): <10%
Cc1ccc2nc(C)cc(N/C(=N/C3CCCCC3)Nc3nccs3)c2c1 | > 1000 | 0.6 | > 1000 | – | 0 | 65 | 6 | Enhancement (Rattus norvegicus [28]): 21%; Inhibition (Rattus norvegicus [11]): <10%
CCCC/N=C(/Nc1nccs1)Nc1cc(C)nc2ccccc12 | 800 | 0.6 | – | – | – | 89 | 6 | Inhibition (Rattus norvegicus [29]): 34%; Inhibition (Rattus norvegicus [26]): 29%
CC(C)(C)/N=C(\Nc1ccc2ccccc2c1)Nc1nccs1 | > 1000 | 1.7 | – | – | – | – | – | Enhancement (Rattus norvegicus [9]): 17%
Cc1csc(/N=C(\Nc2cc(C)nc3ccccc23)NC(C)(C)C)n1 | 600 | 95.1 | > 1000 | 53 | 59 | 31 | 9 | Inhibition (Rattus norvegicus [30]): >=50%
Cc1cc(N/C(=N/C(C)(C)C)NC2NC=CS2)c2ccccc2n1 (configuration not stated) | 200 | – | – | – | – | 41 | – | inhibition [8]: 1.3%
Cc1cc(N/C(=N/C2CCCCC2)Nc2nc3ccccc3s2)c2ccccc2n1 | > 1000 | 76.1 | > 1000 | – | – | 1 | 6 | Enhancement (Rattus norvegicus [28]): 7%; Enhancement (Rattus norvegicus [25]): 4%; Inhibition (Rattus norvegicus [11]): <10%
Cc1cc(N/C(=N\C(C)(C)C)Nc2nccs2)c2ccccc2n1 | 200 | 100 | – | – | – | 34 | 8 | LD50 [12]: < 500 mg/kg; Inhibition (Rattus norvegicus [29]): 60%; Inhibition (Rattus norvegicus [30]): >=50%
CC(C)(C)/N=C(/Nc1nccs1)Nc1cccc2ccccc12 | > 1000 | 6.9 | – | – | – | – | – | Enhancement (Rattus norvegicus [9]): 19%
Cc1cc(N/C(=N/C2CCCCC2)Nc2nc3ccccc3[nH]2)c2ccccc2n1 | > 1000 | 7.2 | – | – | – | – | – | Enhancement (Rattus norvegicus [9]): 13%
Cc1cc(N/C(=N/C2(C)CCCC2)Nc2nccs2)c2ccccc2n1 | 600 | 100 | – | – | – | 46 | 7 | –
CCOC(=O)c1cnc(/N=C(\Nc2cc(C)nc3ccccc23)NC2CCCCC2)s1 | > 1000 | 15.6 | – | – | – | – | – | Enhancement (Rattus norvegicus [9]): 16%
Cc1cc(N/C(=N/C2CCCCC2)Nc2nc(C)c(C)s2)c2ccccc2n1 | > 1000 | 87.9 | > 1000 | 7 | – | 54 | 8 | Enhancement (Rattus norvegicus [25]): 63%; Inhibition (Rattus norvegicus [13]): <10%
Cc1cc(N/C(=N\CC(C)(C)C)Nc2nccs2)c2ccccc2n1 | 600 | 31.1 | – | 31 | 29 | 66 | 7 | Inhibition (Rattus norvegicus [26]): 29%
CC(C)(C)/N=C(\N)Nc1nccs1.O=C(O)/C=C\C(=O)O | 600 | 29 | – | – | – | 54 | – | –
CC(C)(C)/N=C(/Nc1nccs1)Nc1cccc2cccnc12 | > 1000 | 4.3 | – | – | – | 8 | – | –
